Data set [1] in a line: Metabolic stability in pooled human liver microsomes assessed as substrate remaining in presence of NADPH incubated for 30 mins by LC-MS analysis. The format is ADME, Microsome. The conditions noted are these: read-out: Stabilty. In short, it runs like this:
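Microsomes from male CD-1 mouse or pooled human, 1 mg/mL protein in 0.05 M phosphate buffer pH 7.4. Compound at final 0.1 μM with DMSO cosolvent. Incubated at 37 °C with 1 mM NADPH, or with buffer in place of NADPH. Sampled at 0 and 30 min and quenched with acetonitrile. LC−MS measurement; substrate remaining at 30 min normalized to time zero.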
(In general: Liver microsomes are vesicles of endoplasmic reticulum, rich in cytochrome P450 enzymes.)

The test system of data set [2] is Staphylococcus epidermidis. As to the kind of experiment: Antibacterial activity against methicillin resistant Staphylococcus epidermidis assessed as bacterial growth inhibition after 18 hrs by broth microdilution method. The format is functional. Background: Dilution methods test growth across graded concentrations, often in twofold steps.
The test system of another data set is Enterococcus faecalis. As to the kind of experiment: Antibacterial activity against linezolid resistant Enterococcus faecalis assessed as bacterial growth inhibition after 18 hrs by broth microdilution method. The format is functional.
The next data set deals with Enterococcus faecium. As to the kind of experiment: Antibacterial activity against Enterococcus faecium ATCC 49624 assessed as bacterial growth inhibition after 18 hrs by broth microdilution method. The format is functional. In short, it runs like this:
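Broth microdilution in 96-well plates. Media: cation-adjusted Mueller−Hinton broth for S. aureus, brain heart infusion for VRE, Mueller−Hinton broth for the other strains. Incubated at 37 °C for 18 h, then A600 read. Percent growth inhibition calculated against 1% DMSO vehicle.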

The next data set has as its system Staphylococcus capitis. As to the kind of experiment: Antibacterial activity against linezolid resistant Staphylococcus capitis assessed as bacterial growth inhibition after 18 hrs by broth microdilution method. The format is functional.
Data set [3] has as its target T1, Amine oxidase [flavin-containing] A (Homo sapiens, UniProt P21397).
T1 sequence (P21397 whole entry): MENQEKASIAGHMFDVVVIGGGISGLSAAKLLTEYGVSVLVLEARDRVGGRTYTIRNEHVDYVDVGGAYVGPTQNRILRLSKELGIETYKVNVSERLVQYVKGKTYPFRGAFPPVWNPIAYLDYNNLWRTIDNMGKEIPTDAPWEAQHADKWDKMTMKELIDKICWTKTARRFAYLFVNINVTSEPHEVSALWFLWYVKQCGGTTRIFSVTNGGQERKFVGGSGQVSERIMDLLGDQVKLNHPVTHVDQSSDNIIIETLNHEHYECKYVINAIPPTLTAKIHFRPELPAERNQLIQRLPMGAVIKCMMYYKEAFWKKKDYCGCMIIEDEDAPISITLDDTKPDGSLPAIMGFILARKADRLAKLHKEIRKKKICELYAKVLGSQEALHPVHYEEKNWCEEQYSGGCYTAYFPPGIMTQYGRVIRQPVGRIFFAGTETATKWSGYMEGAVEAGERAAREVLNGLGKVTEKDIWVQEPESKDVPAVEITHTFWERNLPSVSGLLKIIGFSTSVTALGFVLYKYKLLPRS
As to the kind of experiment: Inhibition of MAO-A (unknown origin) using kynuramine as substrate preincubated for 5 mins with substrate followed by enzyme addition and measured after 15 mins by LC-MS/MS analysis. In outline: (§1)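 Recombinant MAO-A (0.01 mg/mL working solution) or MAO-B (0.04 mg/mL working solution) in phosphate buffer. Kynuramine 40 μM working solution. Compound or DMSO preincubated with substrate for 5 min at 37 °C; enzyme then added and incubated 15 min at 37 °C. Reaction quenched. Product 4-hydroxyquinoline (printed as 4-hydroxyquinolinol) measured by LC−MS/MS. Six concentrations in 4-fold dilutions; IC50 from % inhibition versus vehicle.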

Data set [4] has as its target T2, Amine oxidase [flavin-containing] B (Homo sapiens, UniProt P27338).
T2 sequence (P27338 whole entry): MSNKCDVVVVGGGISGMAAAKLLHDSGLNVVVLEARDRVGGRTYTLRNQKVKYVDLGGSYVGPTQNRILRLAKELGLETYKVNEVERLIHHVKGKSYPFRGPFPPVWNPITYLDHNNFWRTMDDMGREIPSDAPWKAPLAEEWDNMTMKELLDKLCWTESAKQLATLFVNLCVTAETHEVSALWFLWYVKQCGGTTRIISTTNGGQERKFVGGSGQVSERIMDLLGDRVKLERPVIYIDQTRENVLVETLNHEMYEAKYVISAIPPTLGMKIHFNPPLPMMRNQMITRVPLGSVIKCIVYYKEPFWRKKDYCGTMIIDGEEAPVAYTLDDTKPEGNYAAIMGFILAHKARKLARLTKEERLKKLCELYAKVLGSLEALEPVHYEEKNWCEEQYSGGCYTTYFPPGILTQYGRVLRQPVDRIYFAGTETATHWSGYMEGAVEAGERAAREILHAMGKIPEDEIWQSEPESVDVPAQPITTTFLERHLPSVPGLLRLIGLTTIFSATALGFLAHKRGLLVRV
As to the kind of experiment: Inhibition of MAO-B (unknown origin) using kynuramine as substrate preincubated for 5 mins with substrate followed by enzyme addition and measured after 15 mins by LC-MS/MS analysis. In short, it runs like this:
as §1

A short description of data set [5]: Cmax in BALB/c mouse at 1 mg/kg, iv measured upto 24 hrs by LC-MS/MS analysis. The format is ADME, organism-based. Also noted: route intravenous, dose 1 mg/kg, time <=24. The conditions noted are these: in vivo. In outline:
(§2)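 Female BALB/c mice, 16−21 g, three per route. Oral dosing at 10 mg/kg as a 5 mg/mL suspension in 0.5% carboxymethyl cellulose. IV dosing at 1 mg/kg as a 1 mg/mL solution in 10% DMSO/50% PEG400/40% water. Blood sampled 15 min to 24 h after oral dosing and 5 min to 24 h after iv. LC/MS/MS quantification in ESI positive mode. Noncompartmental analysis; F = (AUCpo×dose_iv)/(AUCiv×dose_po)×100%.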

A short description of data set [6]: Clearance in BALB/c mouse at 1 mg/kg, iv measured upto 24 hrs by LC-MS/MS analysis. The format is ADME, organism-based. Particulars: in vivo. In outline:
as §2

We go through one molecule from ChEMBL document CHEMBL4837188, “Identification of Novel Tricyclic Benzo[1,3]oxazinyloxazolidinones as Potent Antibacterial Agents with Excellent Pharmacokinetic Profiles against Drug-Resistant Pathogens” (J Med Chem, 2021).

Converted amounts (≈) assume the structure as drawn. A value given as a limit tells only on which side of the number the result lay.

Consider `CC(=O)NC[C@@H]1OC(=O)N2Cc3cc(-c4ccc(C#N)nc4)c(F)cc3O[C@@H]12`, for which the remaining at 0.5 h in [1] is 118%. Moreover, the MIC (commonly the smallest concentration in the dilution series that meets the test's criterion for growth inhibition) in [2] worked out at 1 µg/mL (≈ 2.62 µM); in the data set on Enterococcus faecalis, 1 µg/mL (≈ 2.62 µM); in the data set with Enterococcus faecium it was 1 µg/mL (≈ 2.62 µM); in the data set with Staphylococcus capitis, 2 µg/mL (≈ 5.23 µM). The IC50 (in general, the midpoint of a concentration-inhibition curve) in [3] is greater than 50 µM; in data set [4] it was 6.07 µM. Further, in [5], the Cmax (usually the maximum level reached in the sampled fluid or tissue) came out at 1790 ng/mL. Further, in data set [6], the clearance (as a rule, the volume of plasma or blood freed of the substance per unit of time) is 2.71 mL/min/kg.
